Data as given in article PMC9939360 (Acta Pharmaceutica Sinica. B, 2022).
Read-outs that look alike come from different tables or passages of the source. Marks after values point to notes of the source that are not given here.

Legend:
hM4 mAChR [1] = target: T1, hM4 mAChR (Homo sapiens, UniProt P08173); experiment: [35S]-GTPγS binding assay with ACh, operational model of allosterism; type: biochemical; conditions: mean ± SEM; for LogβACh (logarithm of the activation cooperativity factors between ACh and M4-PAMs): determined by subtracting (α) from the (αβ) parameters; for LogαβACh (logarithm of the operational functional cooperativity factors between ACh and M4-PAMs) / Logτ (logarithm of the operational efficacy parameter of M4-PAMs as allosteric agonists): hM4 membranes
T1 sequence (P08173 1-479): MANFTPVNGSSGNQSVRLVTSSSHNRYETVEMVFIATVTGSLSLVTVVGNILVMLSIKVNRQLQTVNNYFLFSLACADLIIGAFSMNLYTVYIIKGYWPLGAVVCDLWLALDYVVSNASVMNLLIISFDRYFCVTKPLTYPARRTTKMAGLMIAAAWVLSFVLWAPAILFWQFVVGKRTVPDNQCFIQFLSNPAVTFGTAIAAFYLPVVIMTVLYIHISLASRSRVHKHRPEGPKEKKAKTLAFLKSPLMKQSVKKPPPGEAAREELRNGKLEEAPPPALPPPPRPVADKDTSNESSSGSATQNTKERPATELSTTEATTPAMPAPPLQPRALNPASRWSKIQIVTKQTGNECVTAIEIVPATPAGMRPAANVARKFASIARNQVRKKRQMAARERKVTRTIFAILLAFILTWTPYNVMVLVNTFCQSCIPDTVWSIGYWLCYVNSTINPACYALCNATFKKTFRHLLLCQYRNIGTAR
Summary of the method: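 Membranes from FlpInCHO cells stably expressing wild-type human M4, 15 μg per assay, preincubated 60 min at 30 °C with 10 μmol/L GDP and ACh (10 nmol/L–10 mmol/L), with or without M4-PAMs (0.1–10 μmol/L). [35S]GTPγS (1 nmol/L, as added) then given for 30 min at 30 °C. Bound label collected on GF/B filters and counted by scintillation. Data fitted to an operational model of allosterism and agonism.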

hM4 mAChR [2] = target: T1, hM4 mAChR; type: binding; conditions: for LogαACh (logarithm of the binding cooperativity factor between M4-PAMs and ACh): CHO cells stably expressing hM4, mean ± SEM
Summary of the method: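 Intact FlpIn CHO cells stably expressing human M4 were grown in DMEM/5% FBS, plated at 20,000 per well and grown overnight at 37 °C. After PBS washes, cells were incubated with an ACh concentration series, with or without increasing test compound concentrations, plus [3H]-NMS (~0.1 nmol/L). Atropine (10 μmol/L) defined nonspecific binding. Cells were washed with ice-cold 0.9% NaCl and counted by scintillation. KB and α came from an allosteric ternary complex model fit.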

M1, M2, M3 and M5 = experiment: Tango assay, selectivity over other muscarinic subtypes; type: cell-based
Summary of the method: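 HEK293 cells stably carrying a tTA-dependent luciferase reporter and a β-arrestin2–TEV fusion were kept in DMEM/10% FBS with puromycin and hygromycin B at 37 °C, 5% CO2. They were transfected, then replated on day 3 at 15,000–20,000 cells/well on poly-L-lysine. On day 4 test compound was added in HEPES/1× HBSS buffer, pH 7.4. On day 5, Bright-Glo luminescence was read after 15–20 min at room temperature (RLU). Carbachol served as reference agonist.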

M4 [3] = conditions: humans; cited from earlier work
M4 [4] = conditions: rhesus monkeys; cited from earlier work

| SMILES | LogβACh (logarithm of the activation cooperativity factors between ACh and M4-PAMs) (hM4 mAChR [1]) | LogαβACh (logarithm of the operational functional cooperativity factors between ACh and M4-PAMs) (hM4 mAChR [1]) | Logτ (logarithm of the operational efficacy parameter of M4-PAMs as allosteric agonists) (hM4 mAChR [1]) | Kb (hM4 mAChR [2]) | LogαACh (logarithm of the binding cooperativity factor between M4-PAMs and ACh) (hM4 mAChR [2]) | selectivity over other muscarinic acetylcholine receptor subtypes (M1, M2, M3 and M5) | peak striatal SUV (M4 [3]) | peak striatal SUV (M4 [4]) |
| --- | --- | --- | --- | --- | --- | --- | --- | --- |
| CN1Cc2ccc(-c3nc(C#N)ccc3-c3cnn(CC4CCCC4)c3)cc2C1=O [Compound 8, 5-(1-(cyclopentylmethyl)-1H-pyrazol-4-yl)-6-(2-methyl-3-oxoisoindolin-5-yl)picolinonitrile] | 0.1 ± 0.3 | 1.9 ± 0.2 | 0.3 ± 0.0 | 398 nM | 1.7 ± 0.3 |  |  |  |
| Cc1ccc(-c2cnn(CC3CCCC3)c2)c(-c2ccc3c(c2)C(=O)N(C)C3)n1 [Compound 10, 6-(3-(1-(cyclopentylmethyl)-1H-pyrazol-4-yl)-6-methylpyridin-2-yl)-2-methylisoindolin-1-one] | 0.4 ± 0.2 | 2.0 ± 0.2 | 0.7 ± 0.0 | 316 nM | 1.6 ± 0.2 |  |  |  |
| Cc1ccc(-c2cnn(CC3CCCC3)c2)c(-c2ccc3c(c2)C(=O)NC3)n1 [Compound 11, 6-(3-(1-(cyclopentylmethyl)-1H-pyrazol-4-yl)-6-methylpyridin-2-yl)isoindolin-1-one] | 0.5 ± 0.3 | 1.9 ± 0.2 | 0.5 ± 0.0 | 501 nM | 1.4 ± 0.2 |  |  |  |
| N#Cc1ccc(-c2cnn(CC3CCCC3)c2)c(-c2ccc3c(c2)C(=O)N(CCF)C3)n1 [Compound 12, 5-(1-(cyclopentylmethyl)-1H-pyrazol-4-yl)-6-(2-(2-fluoroethyl)-3-oxoisoindolin-5-yl)picolinonitrile] | 1.1 ± 0.2 | 2.5 ± 0.1 ^f | 0.5 ± 0.0 | 398 nM | 1.4 ± 0.1 | selective |  |  |
| N#Cc1ccc(-c2cnn(CC3CCCC3)c2)c(-c2ccc3c(c2)C(=O)N(CCCF)C3)n1 [Compound 13, 5-(1-(cyclopentylmethyl)-1H-pyrazol-4-yl)-6-(2-(3-fluoropropyl)-3-oxoisoindolin-5-yl)picolinonitrile] | 0.8 ± 0.2 | 2.4 ± 0.2 ^f | 0.6 ± 0.0 | 398 nM | 1.6 ± 0.2 |  |  |  |
| CC1(Cn2cc(-c3ccc(C#N)nc3-c3ccc4c(c3)C(=O)N([11CH3])C4)cn2)CCCC1 [[^11C]MK-6884] |  |  |  |  |  |  | ca. 2.5 | ca. 1.2 |
